ChEMBL document CHEMBL1132972, “Pyrrolidine inhibitors of human cytosolic phospholipase A(2)” (J Med Chem, 2000)

Assays:
[1] = biological target: T1, Cytosolic phospholipase A2 (Homo sapiens, UniProt P47712); experiment: Inhibition of Human cPLA2 alpha using Enzyme assay(PC/DOG assay)
T1 sequence (P47712 whole entry): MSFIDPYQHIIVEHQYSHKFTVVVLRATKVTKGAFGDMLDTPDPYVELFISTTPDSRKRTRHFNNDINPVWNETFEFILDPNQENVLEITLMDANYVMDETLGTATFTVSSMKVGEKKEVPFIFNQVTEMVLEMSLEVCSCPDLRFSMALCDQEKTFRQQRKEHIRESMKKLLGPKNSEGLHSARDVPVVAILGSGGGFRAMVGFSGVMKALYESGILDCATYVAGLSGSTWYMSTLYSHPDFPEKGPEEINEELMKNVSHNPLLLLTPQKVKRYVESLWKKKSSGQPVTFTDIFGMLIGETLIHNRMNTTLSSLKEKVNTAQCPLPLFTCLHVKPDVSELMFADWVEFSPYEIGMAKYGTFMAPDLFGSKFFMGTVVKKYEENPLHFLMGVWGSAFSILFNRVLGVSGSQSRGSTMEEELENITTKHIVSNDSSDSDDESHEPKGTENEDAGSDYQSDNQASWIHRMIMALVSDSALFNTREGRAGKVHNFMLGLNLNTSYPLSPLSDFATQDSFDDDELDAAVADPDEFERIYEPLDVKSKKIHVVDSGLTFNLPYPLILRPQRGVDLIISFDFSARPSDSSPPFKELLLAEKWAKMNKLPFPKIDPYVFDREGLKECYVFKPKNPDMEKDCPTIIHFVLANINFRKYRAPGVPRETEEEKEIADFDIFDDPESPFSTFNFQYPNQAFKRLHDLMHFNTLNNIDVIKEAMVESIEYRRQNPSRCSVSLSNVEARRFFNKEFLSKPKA

[2] = tested on: THP-1; experiment: Inhibition of arachidonic acid production from THP-1 cells stimulated with A-23187 using cellular assay; format: functional, cell-based; conditions: Homo sapiens
Summary of the method: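 DMSO-differentiated THP-1 cells (1.3% DMSO for 2 days in RPMI 1640/10% FCS), washed with PBS, held in Hanks' saline pH 7.6 plus 0.1% BSA. Preincubated with inhibitor 15 min at 37 °C, then stimulated with 3 µM calcium ionophore A23187 for 20 min at 37 °C. Arachidonic acid release measured; IC50, mean ± SD, n=3 independent determinations.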

[3] = tested on: THP-1; experiment: Effect on production of eicosanoids from THP-1 cells stimulated with A-23187 using cellular assay on PGE-2; format: functional, cell-based; conditions: Homo sapiens
Summary of the method: (§1)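 THP-1 cells grown in RPMI 1640 with 10% FCS, differentiated with 1.3% DMSO for 2 days, PBS-washed, suspended in Hanks' saline pH 7.6 with 0.1% BSA. Inhibitor preincubation 15 min at 37 °C, then 3 µM A23187 for 20 min at 37 °C. Stopped on ice; supernatant LTC4 and PGE2 measured by radio immunoassay and enzyme immunoassay. IC50, mean ± SD of three independent determinations.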

[4] = tested on: THP-1; experiment: Effect of pyrrolidine derivatives on production of eicosanoids from THP-1 cells stimulated with A-23187 using cellular assay on LTC-4; format: functional, cell-based; conditions: Homo sapiens; summary of the method: as §1
[5] = tested on: THP-1; experiment: Effect of pyrrolidine derivatives on production of eicosanoids from THP-1 cells stimulated with A-23187 using cellular assay on PGE-2, LTC-4; format: functional, cell-based; conditions: Homo sapiens; summary of the method: as §1
[6] = tested on: THP-1; experiment: Effect on production of eicosanoids from THP-1 cells stimulated with A-23187 using cellular assay on PGE-2, LTC-4; format: functional, cell-based; conditions: Homo sapiens; summary of the method: as §1

| SMILES | IC50 [1] | IC50 [2] | IC50 [3] | IC50 [4] | IC50 [5] | IC50 [6] |
| --- | --- | --- | --- | --- | --- | --- |
| CC(C)Cc1cccc(Br)c1O[C@@H]1C[C@@H](CNC(=O)c2ccc(/C=C3\SC(=O)NC3=O)cc2)N(C(=O)c2ccccc2C(=O)c2ccc(F)cc2F)C1 | 0.022 µM | 0.22 µM |  |  |  |  |
| O=C1NC(=O)/C(=C/c2ccc(C(=O)NC[C@@H]3C[C@@H](OCc4ccccc4-c4ccccc4)CN3C(=O)c3ccc(C(=O)c4ccccc4)cc3)cc2)S1 | > 10 µM | 5.5 µM |  |  |  |  |
| O=C1NC(=O)/C(=C/c2ccc(C(=O)NC[C@@H]3C[C@@H](OCc4ccccc4-c4ccccc4)CN3C(=O)c3ccccc3C(=O)c3ccc(F)cc3F)cc2)S1 | 0.049 µM | 0.23 µM |  |  |  |  |
| O=C1NC(=S)S/C1=C\c1ccc(C(=O)NC[C@@H]2C[C@@H](SCc3ccccc3-c3ccccc3)CN2C(=O)c2ccccc2C(=O)c2ccc(F)cc2)cc1 | 0.072 µM | 0.4 µM |  |  |  |  |
| O=C1NC(=O)/C(=C/c2ccc(C(=O)NC[C@@H]3C[C@@H](SCc4ccccc4-c4ccccc4)CN3C(=O)c3ccccc3C(=O)c3ccc(F)cc3)cc2)S1 |  | 0.25 µM |  |  |  |  |
| CC(C)Cc1cccc(Br)c1O[C@@H]1C[C@@H](CNC(=O)c2ccc(/C=C3\SC(=O)NC3=O)cc2)N(C(=O)c2ccccc2C(=O)c2ccc(F)cc2)C1 | 0.038 µM | 0.3 µM |  |  |  |  |
| O=C1NC(=O)/C(=C/c2ccc(C(=O)NC[C@@H]3C[C@@H](OCc4ccccc4-c4ccccc4)CN3C(=O)c3cccc(C(=O)c4ccccc4)c3)cc2)S1 | > 10 µM | 5.9 µM |  |  |  |  |
| O=C1NC(=O)/C(=C/c2ccc(C(=O)NC[C@@H]3C[C@@H](OCc4ccccc4-c4ccccc4)CN3C(=O)c3ccccc3C(=O)c3ccccc3)cc2)S1 | 0.165 µM | 0.67 µM | 0.41 µM | 0.37 µM |  |  |
| O=C1NC(=O)/C(=C/c2ccc(C(=O)NC[C@@H]3C[C@@H](Oc4ccccc4-c4ccccc4)CN3C(=O)c3ccccc3C(=O)c3ccc(F)cc3)cc2)S1 |  | 0.31 µM | 0.21 µM |  |  |  |
| O=C1NC(=S)S/C1=C\c1ccc(C(=O)NC[C@@H]2C[C@@H](OCc3ccccc3-c3ccccc3)CN2C(=O)c2ccccc2C(=O)c2ccc(F)cc2)cc1 | 0.09 µM | 0.7 µM |  |  |  |  |
| O=C1NC(=S)S/C1=C\c1ccc(C(=O)NC[C@@H]2C[C@@H](Oc3ccccc3-c3ccccc3)CN2C(=O)c2ccccc2C(=O)c2ccc(F)cc2)cc1 | 0.083 µM | 0.66 µM |  |  |  |  |
| O=C1NC(=O)/C(=C/c2ccc(C(=O)NC[C@@H]3C[C@@H](OCc4ccccc4-c4ccccc4)CN3C(=O)c3ccccc3C(=O)c3ccc(F)cc3)cc2)S1 | 0.078 µM | 0.32 µM |  |  | 0.26 µM | 0.26 µM |
| COc1ccc2c(c1)c(CC(=O)O)c(C)n2C(=O)c1ccc(Cl)cc1 [INDOMETHACIN] |  | > 10 µM |  |  | > 10 µM | 0.0036 µM |

Stronger by IC50 [2], values ahead:

| IC50 [1] | IC50 [2] | IC50 [3] | IC50 [4] | IC50 [5] | IC50 [6] | SMILES |
| --- | --- | --- | --- | --- | --- | --- |
|  | 0.052 µM |  |  |  |  | CC(C)CN(Cc1ccccc1-c1ccccc1)[C@@H]1C[C@@H](CNC(=O)/C=C/c2ccc(/C=C3\SC(=O)NC3=O)cc2)N(C(=O)c2ccccc2C(=O)c2ccc(F)cc2)C1 |
| 0.021 µM | 0.18 µM |  |  |  |  | CC(C)CN(Cc1ccccc1-c1ccccc1)[C@@H]1C[C@@H](CNC(=O)c2ccc(/C=C3\SC(=O)NC3=O)cc2)N(C(=O)c2ccccc2C(=O)c2ccc(F)cc2)C1 |
|  | 0.022 µM |  |  | 0.013 µM | 0.031 µM | CC(C)CN(Cc1ccccc1-c1ccccc1)[C@@H]1C[C@@H](CNC(=O)/C=C/c2ccc(/C=C3\SC(=O)NC3=O)cc2)N(C(=O)c2ccccc2C(=O)c2ccc(F)cc2F)C1 |
| 0.0062 µM | 0.047 µM |  |  |  |  | CC(C)CN(Cc1ccccc1-c1ccccc1)[C@@H]1C[C@@H](CNC(=O)c2ccc(/C=C3\SC(=O)NC3=O)cc2)N(C(=O)c2ccccc2C(=O)c2ccc(F)cc2F)C1 |
| 0.0053 µM | 0.092 µM |  |  |  |  | CC(C)Cc1cccc(-c2ccccc2C(C)C)c1O[C@@H]1C[C@@H](CNC(=O)c2ccc(/C=C3\SC(=O)NC3=O)cc2)N(C(=O)c2ccccc2C(=O)c2ccc(F)cc2)C1 |
| 0.0021 µM | 0.055 µM |  |  |  |  | CC(C)Cc1cccc(-c2ccccc2C(C)C)c1O[C@@H]1C[C@@H](CNC(=O)c2ccc(/C=C3\SC(=O)NC3=O)cc2)N(C(=O)c2ccccc2C(=O)c2ccc(F)cc2F)C1 |
